Usually CC50 stands for the concentration at which the toxic effect on the cells reaches its halfway point. What is called pIC50 is −log10 of the IC50, conventionally taken in molar units.

These results are taken from article PMC7114315 (Antiviral Research, 2010).

pIC50: −log10 of the molar value. Where two headings read alike, the source gives them in different places.

Data set [1] can be described thus: Cell viability by MTT assay. It counts as cell-based, Felis catus. The following applies: cat (Felis catus), fcwf-4 cells. The essentials:
(§1)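 fcwf-4 cells grown in DMEM with 5% FBS, penicillin/streptomycin, 5% CO2, 37 °C; 20,000 cells/well seeded, 24 h at 37 °C to confluence. Test compounds (in DMSO or double distilled water), twofold serially diluted, applied 72 h. MTT ([…]) 4 h at 37 °C, lysis overnight at room temperature, absorbance 570/655 nm. Viability = treated/untreated OD × 100; CC50 = 50% viability reduction; triplicate.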

The next data set concerns fcwf-4 cells. The experiment in a line: Cell viability by MTT assay. It counts as cell-based, Felis catus. The following applies: for Cytotoxic effect under the tested concentrations: three days of treatment, Fig. 1; for CC50: fcwf-4 cells, 72 h, MTT. The essentials: as §1
In general terms: Formazan colour is commonly taken as a measure of viable cells.

In data set [2] the test system is FCoV (NTU156) in fcwf-4 cells. It counts as cell-based, feline coronavirus.
For data set [3], the system named is FCoV (NTU156) in fcwf-4 cells. The experiment in a line: microbe, parasite or virus in culture. In kind it is cell-based, feline coronavirus.
For data set [4] the following is noted: 9 clinical healthy FCoV-shedding cats, 6.25 mg to 50 mg/kg/day per os, preliminary.
A further data set concerns SARS-CoV. The conditions noted are these: read-out: IC50 on SARS-CoV; cited from earlier work.

`Nc1nc2c(ncn2COCCO)c(=O)[nH]1` [Acyclovir, acyclovir] registered a CC50 at 72 h in data set [1] of at least 888 µM. Take `COC(=O)N[C@H](C(=O)N[C@@H](Cc1ccccc1)[C@@H](O)CN(Cc1ccc(-c2ccccn2)cc1)NC(=O)[C@@H](NC(=O)OC)C(C)(C)C)C(C)(C)C` [Atazanavir, atazanavir]: the CC50 at 72 h in data set [1] was 48.6 µM. Moreover, the “Cytotoxic effect under the tested concentrations” value (“Cytotoxic effect” for short) with fcwf-4 cells is reported as “dramatic cytotoxic effect”. The corresponding values for `O=C1Nc2ccc(Cl)cc2[C@@](C#CC2CC2)(C(F)(F)F)O1` [Efavirenz, efavirenz] are 52.1 µM and “dramatic cytotoxic effect”. For `Cc1cc(O)c2c(c1)C(=O)c1cc(O)cc(O)c1C2=O` [Emodin, emodin] the same measures were 67.4 µM and “dramatic cytotoxic effect”.

In turn, `O=c1[nH]c(=O)n([C@H]2C[C@H](O)[C@@H](CO)O2)cc1I` [Idoxuridine, idoxuridine] registered a CC50 at 72 h in data set [1] of at least 141 µM. Regarding `CC(C)(C)NC(=O)[C@@H]1CN(Cc2cccnc2)CCN1C[C@@H](O)C[C@@H](Cc1ccccc1)C(=O)N[C@H]1c2ccccc2C[C@H]1O` [Indinavir, indinavir], the CC50 at 72 h in data set [1] was at least 70.2 µM. Still for that read-out and setting: the result for `Nc1ccn([C@@H]2CS[C@H](CO)O2)c(=O)n1` [Lamivudine, lamivudine] reads at least 27.3 µM. Turning to `Cc1c(O)cccc1C(=O)N[C@@H](CSc1ccccc1)[C@H](O)CN1C[C@H]2CCCC[C@H]2C[C@H]1C(=O)NC(C)(C)C` [Nelfinavir, nelfinavir], half-maximal cytotoxicity in data set [1] (CC50 at 72 h) was put at 11.5 µM. Further, the “Cytotoxic effect” value in the data set with fcwf-4 cells is listed as “dramatic cytotoxic effect”. Also, in data set [2], the “Number of CPE foci compared with untreated groups” value is given as “significantly inhibited the number of CPE foci”. For the same compound, the “Induction of CPE foci” value in data set [2] (only the highest concentration, 9.41 μM, P < 0.001, […]) is on record as “significantly blocked the induction of CPE foci”. Besides, the pIC50 is 5.09 in data set [3] (Alphacoronavirus 1, 72 h) and 7.32 in the data set on SARS-CoV. The “Side effects (e.g., diarrhea or nausea)” value in data set [4] is “no obviously side effects”. In the data set on fcwf-4 cells, `Cc1ccnc2c1NC(=O)c1cccnc1N2C1CC1` [Nelvirapine, nelvirapine] yielded a CC50 of at least 46.9 µM. For `CN(C)CCCN1c2ccccc2Sc2ccccc21` [Promazine, promazine], the CC50 at 72 h in data set [1] is at least 0.1 µM. In data set [1], `NC(=O)c1ncn([C@@H]2O[C@H](CO)[C@@H](O)[C@H]2O)n1` [Ribavirin, ribavirin] gave a CC50 at 72 h of at least 409 µM. In data set [1], `CC(C)(C)NC(=O)[C@@H]1C[C@@H]2CCCC[C@@H]2CN1C[C@@H](O)[C@H](Cc1ccccc1)NC(=O)[C@H](CC(N)=O)NC(=O)c1ccc2ccccc2n1` [Saquinavir, saquinavir] came in with a CC50 at 72 h of 95.8 µM. In addition, in the data set on fcwf-4 cells, the “Cytotoxic effect” value is “dramatic cytotoxic effect”. For `Cc1cn([C@H]2C=C[C@@H](CO)O2)c(=O)[nH]c1=O` [Stavudine, stavudine], in data set [1], the CC50 at 72 h is at least 55.8 µM. For the compound Galanthus nivalis agglutinin, in the data set on fcwf-4 cells, the CC50 was at least 0.00192 µM. The “Inhibition of CPE foci, concentration-dependence” value in data set [2] (all four concentrations, […]) is reported as “strong inhibitory activities at all four concentrations”. In addition, the pIC50 in data set [3] was 11.06.
